From ChEMBL document CHEMBL4428047 (J Med Chem, 2016)
In brackets after ≈: the same amount, converted by molar mass.

Assays:
[1] = Clearance in human liver microsomes assessed as drug turnover level at 1 uM incubated for 30 mins in presence of NADPH; type: ADME, Microsome; conditions: read-out: CLH
How it was run: (§1)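 Parent compound at 1 µM incubated with liver microsomes (0.25 mg/mL) in 66.7 mM potassium phosphate with 1 mM NADPH, 37 °C, 30 min; % turnover measured by LC/MS.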

[2] = Clearance in rat liver microsomes assessed as drug turnover level at 1 uM incubated for 30 mins in presence of NADPH; type: ADME, Microsome; conditions: read-out: CLH; how it was run: as §1
[3] = Clearance in Sprague-Dawley rat at 0.5 mg/kg, iv by LC-MS method; type: ADME, organism-based; conditions: in vivo
How it was run: (§2)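 Male Sprague-Dawley rats, two animals per study, dosed IV at 0.5 mg/kg as a solution in 100% DMSO. Unbound clearance calculated as total clearance divided by rat plasma fraction unbound (CLu = CL/fu).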

[4] = Unbound clearance in Sprague-Dawley rat at 0.5 mg/kg, iv by LC-MS method; type: ADME, organism-based; conditions: in vivo; how it was run: as §2
[5] = Oral bioavailability in Sprague-Dawley rat at 2 mg/kg by LC-MS method; type: ADME, organism-based; conditions: in vivo
[6] = Aqueous equilibrium solubility at room temperature after 72 hrs at pH 7.4 by HPLC; type: physicochemical; conditions: buffer
[7] = Apparent permeability in LLC-PK1 cells by LC-MS method; type: ADME, cell-based, Sus scrofa; conditions: pig
How it was run: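 Passive permeability across LLCPK1 monolayers; apparent permeability (Papp) obtained by mass balance with LC/MS quantitation.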

Row | microsomal CLint at 1 µM [1] [µL/min/mg] | microsomal CLint at 1 µM [2] [µL/min/mg] | clearance [3] [mL/min/kg] | CL free [4] [mL/min/kg] | bioavailability [5] [%] | solubility thermodynamic at 72 h [6] [µg/mL] | Papp [7] [×10⁻⁶ cm/s] | Structure (SMILES)
1 | 51 | < 14 |  |  |  |  |  | CC(C)NC(=O)c1c(-c2ccccc2)c([C@H](C)Nc2ncnc(N)c2C#N)nc2ccc(F)cc12
2 | < 14 | < 14 | 10 |  |  |  |  | C[C@H](Nc1ncnc(N)c1C#N)c1nc2ccc(F)cc2c(C(N)=O)c1-c1ccccc1
3 | < 14 | < 14 | 8.33 | 38.3 | 70 | 200 (≈ 452 µM) | 14.6 | CNC(=O)c1c(-c2ccccn2)c([C@H](C)Nc2ncnc(N)c2C#N)nc2ccc(F)cc12
4 | 198 | 426 |  |  |  |  |  | C[C@H](Nc1ncnc(N)c1C#N)c1nc2ccc(F)cc2c(C(=O)N(C)C)c1-c1ccccc1
5 | < 14 | < 14 | 3.33 | 102 |  |  |  | CCNC(=O)c1c(-c2ccccn2)c([C@H](C)Nc2ncnc(N)c2C#N)nc2ccc(F)cc12
6 | < 14 | < 14 | 5 | 45 | 54 | > 200 | 30 | C[C@H](Nc1ncnc2[nH]cnc12)c1cc2ccc(F)cc2nc1-c1ccccn1 [AMG-319]
7 | < 14 | < 14 |  |  |  |  |  | CNCCNC(=O)c1c(-c2ccccc2)c([C@H](C)Nc2ncnc(N)c2C#N)nc2ccc(F)cc12
8 | 82 | 50 | 15 | 1000 |  |  |  | C[C@H](Nc1ncnc(N)c1C#N)c1nc2ccc(F)cc2c(C(=O)N2CCNCC2)c1-c1ccccc1
9 | 22 | < 14 |  |  |  |  |  | CCNC(=O)c1c(-c2ccccc2)c([C@H](C)Nc2ncnc(N)c2C#N)nc2ccc(F)cc12
10 | < 14 | < 14 |  |  |  |  |  | CC(Nc1ncnc(N)c1C#N)c1nc2ccc(F)cc2c(C(=O)N2CC(O)C2)c1-c1ccccn1 (racemic)
11 | 62 | 78 |  |  |  |  |  | C[C@H](Nc1ncnc(N)c1C#N)c1nc2ccc(F)cc2c(C(=O)N2CCS(=O)(=O)CC2)c1-c1ccccc1
12 | 24 | 17 |  |  |  |  |  | CC(Nc1ncnc(N)c1C#N)c1nc2ccc(F)cc2c(C(=O)N2CCNCC2)c1-c1ccccn1 (racemic)
13 | 40 | 49 |  |  |  |  |  | C[C@H](Nc1ncnc(N)c1C#N)c1nc2ccc(F)cc2c(C(=O)N2CC(O)C2)c1-c1ccccc1
14 | 47 | 16 |  |  |  |  |  | C[C@H](Nc1ncnc(N)c1C#N)c1nc2ccc(F)cc2c(-c2ccccn2)c1-c1ccccn1
15 | < 14 | < 14 | 11.7 | 67 | 29 | 200 (≈ 452 µM) | 8 | CNC(=O)c1c(-c2ccccn2)c([C@H](C)Nc2ncnc(N)c2C#N)nc2cccc(F)c12
16 | 33 | < 14 | 16.7 | 468 |  |  |  | CNCCNC(=O)c1c(-c2ccccn2)c([C@H](C)Nc2ncnc(N)c2C#N)nc2ccc(F)cc12
17 | < 14 | 15 | 8.33 | 75 |  |  |  | CNC(=O)c1c(-c2ccccc2)c([C@H](C)Nc2ncnc(N)c2C#N)nc2ccc(F)cc12
